Assay results published in ChEMBL document CHEMBL1126715, “Synthesis and tissue distribution of (m-[125I]iodobenzyl)trozamicol ([125I]MIBT): potential radioligand for mapping central cholinergic innervation” (J Med Chem, 1993).

Tests used:
Rattus norvegicus [1] = organism: Rattus norvegicus; test: Tissue distribution in rat brain after 5 minutes (n=3); assay type: ADME, organism-based; conditions: in vivo
Method in brief: (§1)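 Male Wistar rats (200-350 g) under ether anesthesia; radiotracer (3-5 μCi in 0.1 mL 50% aqueous ethanol) given iv. At 5, 30, 60 and 180 min, blood was drawn by cardiac puncture and animals were killed by cardiectomy. Organs were weighed and γ-counted against a 1:100 dilution of the injected dose. Results are given as % injected dose/g tissue; ratios are taken between tissue levels.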

Rattus norvegicus [2] = organism: Rattus norvegicus; test: Ratio of tissue distribution between rat brain and blood after 180 min; assay type: ADME, organism-based; conditions: 3 h
Method in brief: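 Male Wistar rats (200-350 g) under ether anesthesia, iv radiotracer (3-5 μCi in 0.1 mL 50% aqueous ethanol). At 5, 30, 60, 180 min blood taken by cardiac puncture, animal killed by cardiectomy; organs weighed, γ-counted against 1:100 injected-dose dilution; % injected dose/g tissue; brain/blood ratio.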

Rattus norvegicus [3] = organism: Rattus norvegicus; test: Tissue distribution in rat brain after 60 minutes (n=3); assay type: ADME, organism-based; conditions: in vivo, 1 h; method in brief: as §1
Rattus norvegicus [4] = organism: Rattus norvegicus; test: Tissue distribution in rat muscle after 30 minutes (n=3); assay type: ADME, organism-based; conditions: in vivo, 0.5 h
Method in brief: (§2)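 Male Wistar rats (200-350 g) under ether, iv [125I]tracer (3-5 μCi in 0.1 mL 50% aqueous EtOH). At 5, 30, 60 or 180 min, blood taken by cardiac puncture and the rat killed by cardiectomy. Organs weighed and γ-counted against 1:100 dilutions of the injected dose; results in % injected dose/g, with range.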

Rattus norvegicus [5] = organism: Rattus norvegicus; test: Effect of 4-aminobenzovesamicol on the regional distribution of compound in the rat brain caudate-putamen (n=4) [0.40 (0.35-0.47)]; assay type: ADME, organism-based; conditions: in vivo
Rattus norvegicus [6] = organism: Rattus norvegicus; test: Tissue distribution in rat muscle after 60 minutes (n=3); assay type: ADME, organism-based; conditions: in vivo, 1 h; method in brief: as §2
Rattus norvegicus [7] = organism: Rattus norvegicus; test: Tissue distribution in rat gonads after 60 minutes (n=3); assay type: ADME, organism-based, Gonad; conditions: in vivo, 1 h; method in brief: as §2
Rattus norvegicus [8] = organism: Rattus norvegicus; test: Tissue distribution in rat liver after 180 minutes (n=3); assay type: ADME, organism-based; conditions: in vivo, 3 h; method in brief: as §2
Rattus norvegicus [9] = organism: Rattus norvegicus; test: Ratio of regional kinetics between rat brain caudate and cerebellum at 120 minutes; assay type: ADME, organism-based; conditions: in vivo, 2 h
Method in brief: (§3)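 Male Wistar rats (n = 4/group) under ether anesthesia, iv (+)-[125I]MIBT (2 μCi in 100 μL 50% aqueous EtOH); killed at 30, 120, 180 min. Brains partially frozen, dissected into striatum, cerebellum, cortex and remainder; radioactivity counted, % dose/g vs injected-dose dilutions; caudate/cortex and caudate/cerebellum ratios.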

Rattus norvegicus [10] = organism: Rattus norvegicus; test: Tissue distribution in rat kidney after 30 minutes (n=3); assay type: ADME, organism-based; conditions: in vivo, 0.5 h; method in brief: as §1
Rattus norvegicus [11] = organism: Rattus norvegicus; test: Tissue distribution in rat thyroid after 180 minutes (n=3); assay type: ADME, organism-based, Thyroid gland; conditions: in vivo, 3 h; method in brief: as §1
Rattus norvegicus [12] = organism: Rattus norvegicus; test: Effect of 4-aminobenzovesamicol on the regional distribution of compound in the remainder of rat brain (n=4) [0.21 (0.17-0.23)]; assay type: ADME, organism-based; conditions: in vivo
Rattus norvegicus [13] = organism: Rattus norvegicus; test: Tissue distribution in rat liver after 30 minutes (n=3); assay type: ADME, organism-based; conditions: in vivo, 0.5 h; method in brief: as §1
Rattus norvegicus [14] = organism: Rattus norvegicus; test: Tissue distribution in rat muscle after 5 minutes (n=3); assay type: ADME, organism-based; conditions: in vivo; method in brief: as §1
Rattus norvegicus [15] = organism: Rattus norvegicus; test: Tissue distribution in rat liver after 5 minutes (n=3); assay type: ADME, organism-based; conditions: in vivo; method in brief: as §2
Rattus norvegicus [16] = organism: Rattus norvegicus; test: Tissue distribution in rat blood after 5 minutes (n=3); assay type: ADME, organism-based; conditions: in vivo; method in brief: as §1
Rattus norvegicus [17] = organism: Rattus norvegicus; test: Tissue distribution in rat blood after 60 minutes (n=3); assay type: ADME, organism-based; conditions: in vivo, 1 h; method in brief: as §2
Rattus norvegicus [18] = organism: Rattus norvegicus; test: Regional kinetics in the remainder of rat brain at 180 minutes; assay type: ADME, organism-based; conditions: in vivo, 3 h
Method in brief: (§4)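 Male Wistar rats (n = 4 per time point) under ether received (+)-radiotracer iv (2 μCi in 100 μL 50% aqueous EtOH). They were killed at 30, 120 or 180 min. Brains were partially frozen and dissected into striatum, cerebellum, cortex and remainder. Regions were γ-counted against injected-dose dilutions and expressed as % injected dose/g tissue.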

Rattus norvegicus [19] = organism: Rattus norvegicus; test: Tissue distribution in rat lung after 5 minutes (n=3); assay type: ADME, organism-based; conditions: in vivo; method in brief: as §1
Rattus norvegicus [20] = organism: Rattus norvegicus; test: Regional kinetics in the rat cerebellum at 30 minutes; assay type: ADME, organism-based; conditions: in vivo, 0.5 h; method in brief: as §4
Rattus norvegicus [21] = organism: Rattus norvegicus; test: Effect of vesamicol on the accumulation in rat liver [2.01 (1.65-3.34)]; assay type: ADME, organism-based; conditions: in vivo
Method in brief: (§5)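 Male Wistar rats (n = 4/group) given iv vehicle (100 μL 50% aqueous EtOH) or dl-vesamicol (1.01 μmol/kg); 15 min later iv radiotracer (2.0 μCi in 100 μL 50% aqueous EtOH); killed 30 min post-tracer. Blood by cardiac puncture, organs weighed and γ-counted vs 1:100 injected-dose dilution; % dose/g tissue (range); tissue/blood ratios.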

Rattus norvegicus [22] = organism: Rattus norvegicus; test: Effect of haloperidol on the regional distribution of compound in the remainder of rat brain (n=4) [0.33 (0.28-0.40)]; assay type: ADME, organism-based; conditions: in vivo
Rattus norvegicus [23] = organism: Rattus norvegicus; test: Ratio of tissue distribution between rat brain and blood after 60 min; assay type: ADME, organism-based; conditions: 1 h; method in brief: as §1
Rattus norvegicus [24] = organism: Rattus norvegicus; test: Regional kinetics in the rat cerebellum at 180 minutes; assay type: ADME, organism-based; conditions: in vivo, 3 h; method in brief: as §4
Rattus norvegicus [25] = organism: Rattus norvegicus; test: Tissue distribution in rat lung after 30 minutes (n=3); assay type: ADME, organism-based; conditions: in vivo, 0.5 h; method in brief: as §1
Rattus norvegicus [26] = organism: Rattus norvegicus; test: Ratio of regional kinetics between rat brain caudate and cortex at 30 minutes; assay type: ADME, organism-based; conditions: in vivo, 0.5 h; method in brief: as §3
[27] = Ratio of tissue distribution between rat heart and blood after 5 min; assay type: ADME, organism-based; conditions: heart and blood; method in brief: as §1
Rattus norvegicus [28] = organism: Rattus norvegicus; test: Effect of haloperidol on the regional distribution of compound in the rat brain cortex (n=4) [0.32 (0.29-0.38)]; assay type: ADME, organism-based, Cerebral cortex; conditions: in vivo
Rattus norvegicus [29] = organism: Rattus norvegicus; test: Ratio of tissue distribution between rat heart and blood after 30 min; assay type: ADME, organism-based; conditions: other tissue, 0.5 h; method in brief: as §1
Rattus norvegicus [30] = organism: Rattus norvegicus; test: Effect of vesamicol on the accumulation in rat muscle [0.16 (0.15-0.20)]; assay type: ADME, organism-based, Muscle tissue; conditions: in vivo
Method in brief: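 Male Wistar rats. Pretreatment at t = 0 was iv vehicle (50% aqueous EtOH) or iv dl-vesamicol (1.01 μmol/kg). At 15 min, iv [125I]tracer (2.0 μCi in 100 μL 50% aqueous EtOH) was given; rats were killed 30 min later. Tissues were weighed and γ-counted, and values expressed as % injected dose/g; n = 4 per group.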

Rattus norvegicus [31] = organism: Rattus norvegicus; test: Tissue distribution in rat lung after 60 minutes (n=3); assay type: ADME, organism-based; conditions: in vivo, 1 h; method in brief: as §1
Rattus norvegicus [32] = organism: Rattus norvegicus; test: Tissue distribution in rat spleen after 180 minutes (n=3); assay type: ADME, organism-based; conditions: in vivo, 3 h; method in brief: as §1
[33] = Ratio of tissue distribution between rat heart and blood after 120 min; assay type: ADME, organism-based
Rattus norvegicus [34] = organism: Rattus norvegicus; test: Ratio of effect 4-aminobenzovesamicol on regional distribution between rat brain caudate and cerebellum; assay type: ADME, organism-based; conditions: in vivo
Rattus norvegicus [35] = organism: Rattus norvegicus; test: Regional kinetics in the rat cerebellum at 120 minutes; assay type: ADME, organism-based; conditions: in vivo, 2 h
Method in brief: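 Male Wistar rats under ether anaesthesia, iv (+)-[125I]tracer (2 μCi in 100 μL 50% aqueous EtOH); killed at 30, 120 or 180 min. Brains partially frozen and dissected into striatum, cerebellum, cortex and remainder, then counted for radioactivity. Results are % injected dose/g, calculated against counted dilutions of the injected dose.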

Rattus norvegicus [36] = organism: Rattus norvegicus; test: Tissue distribution in rat heart after 5 minutes (n=3); assay type: ADME, organism-based; conditions: in vivo; method in brief: as §1
Rattus norvegicus [37] = organism: Rattus norvegicus; test: Ratio of effect 4-aminobenzovesamicol on regional distribution between rat brain caudate and cortex; assay type: ADME, organism-based; conditions: in vivo
Rattus norvegicus [38] = organism: Rattus norvegicus; test: Tissue distribution in rat brain after 30 minutes (n=3); assay type: ADME, organism-based; conditions: in vivo, 0.5 h; method in brief: as §1
Rattus norvegicus [39] = organism: Rattus norvegicus; test: Effect of 4-aminobenzovesamicol on the regional distribution of compound in the rat cerebellum (n=4) [0.12 (0.10-0.13)]; assay type: ADME, organism-based; conditions: in vivo
Rattus norvegicus [40] = organism: Rattus norvegicus; test: Ratio of regional kinetics between rat brain caudate and cerebellum at 30 minutes; assay type: ADME, organism-based; conditions: in vivo, 0.5 h; method in brief: as §3
Rattus norvegicus [41] = organism: Rattus norvegicus; test: Effect of vesamicol on the accumulation in rat brain [0.51 (0.45-0.66)]; assay type: ADME, organism-based; conditions: in vivo; method in brief: as §5
Rattus norvegicus [42] = organism: Rattus norvegicus; test: Regional kinetics in the rat brain caudate-putamen at 120 minutes; assay type: ADME, organism-based; conditions: in vivo, 2 h; method in brief: as §4
Rattus norvegicus [43] = organism: Rattus norvegicus; test: Tissue distribution in rat heart after 30 minutes (n=3); assay type: ADME, organism-based; conditions: in vivo, 0.5 h; method in brief: as §2
Rattus norvegicus [44] = organism: Rattus norvegicus; test: Tissue distribution in rrat heart after 60 minutes (n=3); assay type: ADME, organism-based; conditions: in vivo, 1 h; method in brief: as §1

Question: What does the source list for O[C@@H]1CCN(Cc2cccc([125I])c2)C[C@H]1N1CCC(c2ccccc2)CC1 (stereo in doubt; (+))?
Answer: Dose/g (Rattus norvegicus [1]): 0.57%; Ratio (Rattus norvegicus [2]): 2.35; Dose/g (Rattus norvegicus [3]): 0.27%; Dose/g (Rattus norvegicus [4]): 0.16%; Dose/g (Rattus norvegicus [5]): 0.23%; Dose/g (Rattus norvegicus [6]): 0.11%; Dose/g (Rattus norvegicus [7]): 0.17%; Dose/g (Rattus norvegicus [8]): 1.18%; Ratio (Rattus norvegicus [9]): 2.43; Dose/g (Rattus norvegicus [10]): 1.32%; Dose/g (Rattus norvegicus [11]): 13.13%; Dose/g (Rattus norvegicus [12]): 0.15%; Dose/g (Rattus norvegicus [13]): 2.18%; Dose/g (Rattus norvegicus [14]): 0.34%; Dose/g (Rattus norvegicus [15]): 1.6%; Dose/g (Rattus norvegicus [16]): 0.24%; Dose/g (Rattus norvegicus [17]): 0.09%; Dose/g (Rattus norvegicus [18]): 0.25%; Dose/g (Rattus norvegicus [19]): 3.67%; Dose/g (Rattus norvegicus [20]): 0.53%; Dose/g (Rattus norvegicus [21]): 1.93%; Dose/g (Rattus norvegicus [22]): 0.17%; Ratio (Rattus norvegicus [23]): 3.08; Dose/g (Rattus norvegicus [24]): 0.17%; Dose/g (Rattus norvegicus [25]): 1.21%; Ratio (Rattus norvegicus [26]): 0.98; Kp at 5 min [27]: 4.68; Dose/g (Rattus norvegicus [28]): 0.21%; Ratio (Rattus norvegicus [29]): 2.33; Dose/g (Rattus norvegicus [30]): 0.13%; Dose/g (Rattus norvegicus [31]): 0.82%; Dose/g (Rattus norvegicus [32]): 0.44%; Kp at 2 h [33]: 1.6; Ratio (Rattus norvegicus [34]): 2.07; Dose/g (Rattus norvegicus [35]): 0.28%; Dose/g (Rattus norvegicus [36]): 1.14%; Ratio (Rattus norvegicus [37]): 1.57; Dose/g (Rattus norvegicus [38]): 0.36%; Dose/g (Rattus norvegicus [39]): 0.11%; Ratio (Rattus norvegicus [40]): 1.2; Dose/g (Rattus norvegicus [41]): 0.3%; Dose/g (Rattus norvegicus [42]): 0.67%; Dose/g (Rattus norvegicus [43]): 0.26%; Dose/g (Rattus norvegicus [44]): 0.15%
